Results reported in PubChem BioAssay.
The source made the active and inactive calls.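 Rule for the calls, unless noted: active = viability at or below 10% of carrier control in both of two separate runs; inconclusive = viability at or below 10% in only one of the two runs; inactive = the rest.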

Tests used:
[1] = Her2 expression decrease, cell viability multiplex – SKBR3 breast tumor cells, AlphaScreen, ATP viability, primary screen (AID 461;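 active = Her2 level under about 52% in both replicate screens, with viability over 70% of control, limit read from the data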;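 for Her2 level: lower value means less Her2 protein in the cells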;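 for viability: percent of carrier control wells set as 100% viability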); conditions: SKBR3 Her2 protein level, 18-24 h, measured here: SKBR3 viability, ATP luminescence, at 10 µM
[2] = target: Receptor tyrosine-protein kinase erbB-2 (Homo sapiens) (UniProt P04626); assay: as above; conditions: 18-24 h, at 10 µM, stronger effect = lower value
[3] = reduced viability of SK-BR-3 breast cancer cells – cell-based, 24 h, human, pilot screen (AID 572); conditions: SK-BR-3 viability, CellTiter-Glo luminescence, at 10 µM, stronger effect = lower value;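 note: compound exposure lasted between 18 and 24 h rather than exactly 24 h; 100% = carrier-treated control wells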
[4] = HUVEC growth inhibition – cell-based, human, primary screen (AID 575;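 active = viability at or below 30% in both replicate assays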;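 note: 100% = median of untreated cell wells with 0.1% DMSO on each plate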); conditions: HUVEC proliferation, CellTiter-Glo luminescence, 72 h; at 10 µM; stronger effect = lower value
In short: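 Test system – primary HUVEC, no more than 12 passages · Dosing – one dose, 10 µM final, 0.1% DMSO · Times – 72 h treatment at 37 °C · Measured by – ATP-based CellTiter-Glo luminescent read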

[5] = MRP1 drug-resistance reversers in H69AR cells – cell-based, doxorubicin co-treatment, pilot screen (AID 601;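 active = viability loss from added drug above about 55%, and viability with drug at most 40%, in both replicates, limit read from the data, passing the limit was not always enough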); conditions: CellTiter-Glo, 72 h, at 10 µM; for differential viability (reversal): stronger effect = higher value
[6] = yeast transport mutant growth inhibition pilot in 384-well plates, post-Golgi transport modulator project (AID 636; in the data active = inhibition above about 31%); conditions: absorbance 615 nm, about 18 h, stronger effect = higher value
[7] = growth suppression of yeast trafficking mutant, preliminary HTS, modulators of trafficking downstream of Golgi apparatus project, 1536-format plate, OD 615 nm (AID 637; in the data active = inhibition above about 30%); conditions: yeast transport mutant growth, absorbance 615 nm, 18 h; stronger effect = higher value
[8] = H69AR cells + 2 uM doxorubicin, measured here: viability with 2 uM doxorubicin, stronger effect = lower value
[9] = H69AR cells, compound alone cytotoxicity

Chain of Receptor tyrosine-protein kinase erbB-2 (Homo sapiens) (P04626 whole entry, looked up): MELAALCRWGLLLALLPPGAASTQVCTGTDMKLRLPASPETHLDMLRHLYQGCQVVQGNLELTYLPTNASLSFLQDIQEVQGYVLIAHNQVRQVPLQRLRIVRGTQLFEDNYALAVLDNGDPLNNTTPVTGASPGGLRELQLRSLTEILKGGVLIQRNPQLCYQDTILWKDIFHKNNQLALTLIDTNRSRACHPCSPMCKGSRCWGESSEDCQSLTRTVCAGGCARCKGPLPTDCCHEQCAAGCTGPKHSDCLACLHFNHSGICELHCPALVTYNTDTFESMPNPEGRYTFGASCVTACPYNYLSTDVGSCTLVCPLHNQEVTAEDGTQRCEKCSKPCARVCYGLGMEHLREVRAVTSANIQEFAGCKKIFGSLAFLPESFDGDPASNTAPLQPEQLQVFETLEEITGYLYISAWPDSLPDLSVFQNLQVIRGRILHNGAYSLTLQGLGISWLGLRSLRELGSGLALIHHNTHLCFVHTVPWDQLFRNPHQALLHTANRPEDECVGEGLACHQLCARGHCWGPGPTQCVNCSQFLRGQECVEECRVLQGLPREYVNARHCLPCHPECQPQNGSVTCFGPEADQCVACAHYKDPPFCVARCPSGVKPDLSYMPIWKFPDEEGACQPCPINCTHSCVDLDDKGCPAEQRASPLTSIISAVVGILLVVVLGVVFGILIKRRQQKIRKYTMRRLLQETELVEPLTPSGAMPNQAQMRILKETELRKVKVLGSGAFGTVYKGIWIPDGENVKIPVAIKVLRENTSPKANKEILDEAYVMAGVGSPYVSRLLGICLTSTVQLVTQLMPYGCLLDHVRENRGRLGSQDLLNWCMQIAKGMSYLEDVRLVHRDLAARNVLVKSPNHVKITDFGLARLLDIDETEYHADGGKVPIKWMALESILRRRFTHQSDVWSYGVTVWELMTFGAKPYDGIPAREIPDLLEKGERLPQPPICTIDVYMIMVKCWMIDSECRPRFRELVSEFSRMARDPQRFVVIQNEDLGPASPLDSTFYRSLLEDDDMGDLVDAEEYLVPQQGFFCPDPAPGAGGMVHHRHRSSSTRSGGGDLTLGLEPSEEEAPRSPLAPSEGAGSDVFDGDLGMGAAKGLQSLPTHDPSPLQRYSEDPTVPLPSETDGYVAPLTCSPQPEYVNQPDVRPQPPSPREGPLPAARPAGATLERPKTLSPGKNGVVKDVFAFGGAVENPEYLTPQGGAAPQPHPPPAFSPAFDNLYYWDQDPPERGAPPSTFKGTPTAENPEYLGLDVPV

| Compound | viability [1] | Her2 level [2] | viability [3] | viability [4] | differential viability (reversal) ([5]; H69AR cells + 2 uM doxorubicin) | viability [5, 8] | viability [5, 9] | inhibition [6] | inhibition [7] |
| --- | --- | --- | --- | --- | --- | --- | --- | --- | --- |
| CCOc1ccccc1-n1nnnc1SCC(=O)Nc1cc2oc3ccccc3c2cc1OC | 68.5% | 102% (inactive) | 68.5% (inactive) | 63.6% (inactive) | -11.1% (inactive) | 54.7% | 43.6% | 4.16% (inactive) | -9.05% (inactive) |
| CCOC(=O)c1sc(NC(=O)CSc2n[nH]c(-c3ccccc3)n2)c(C#N)c1C | 122% | 65.5% (inactive) | 122% (inactive) | 48.2% (inactive) | 9.27% (inactive) | 32% | 41.3% | -6.27% (inactive) | 2.38% (inactive) |
| Cc1ccc(C)c(S(=O)(=O)C(C#N)c2nc3ccccc3nc2N2CC(C)OC(C)C2)c1 (centres undefined) | 91% | 77% (inactive) | 91% (inactive) | 52.2% (inactive) | -10.3% (inactive) | 70.7% | 60.4% | 0.52% (inactive) | 16.7% (inactive) |
| COc1ccc(N2C(=O)C(Cl)=C(Nc3c(C)n(C)n(-c4ccccc4)c3=O)C2=O)cc1 | 94% | 68% (inactive) | 94% (inactive) | 81.1% (inactive) | 10% (inactive) | 35.3% | 45.3% | -1.71% (inactive) | -6.03% (inactive) |
| Cc1[nH]nc(N=CC2=C(O)CC(C)(C)CC2=O)c1-c1ccc(Cl)cc1 | 94.5% | 94.5% (inactive) | 94.5% (inactive) | 79.4% (inactive) | 1.14% (inactive) | 38.9% | 40.1% | 6.8% (inactive) | 6.83% (inactive) |
| CCOC(=O)c1nnc2cc(-c3ccc(Br)cc3)nn2c1C | 76.5% | 93.5% (inactive) | 76.5% (inactive) | 70.3% (inactive) | 6.1% (inactive) | 43.6% | 49.7% | 4.55% (inactive) | -5.24% (inactive) |
| O=C(NC1CCc2ccccc21)C1CCN(S(=O)(=O)c2ccc(-n3cnnn3)cc2)CC1 (centres undefined) | 74.5% | 85% (inactive) | 74.5% (inactive) | 96.4% (inactive) | -8.48% (inactive) | 63.5% | 55% | -2.63% (inactive) | -0.36% (inactive) |
| N#CC1=C(SCC(=O)NC23CC4CC(CC(C4)C2)C3)NC(=O)C(C#N)C12CCCCC2 (centres undefined) | 74% | 76% (inactive) | 74% (inactive) | 54.1% (inactive) | -5.21% (inactive) | 41% | 35.8% | -5.48% (inactive) | -5.4% (inactive) |
| O=C(NCc1ccco1)c1cc2c(s1)CSC2 | 97.5% | 88% (inactive) | 97.5% (inactive) | 82.8% (inactive) | -26.3% (inactive) | 83.6% | 57.3% | -0.92% (inactive) | 2.86% (inactive) |
| COc1ccccc1-c1c(C)nn2c(N3CCC4(CC3)OCCO4)cc(C)nc12 | 90% | 89% (inactive) | 90% (inactive) | 99.3% (inactive) | 30.6% (inactive) | 29.3% | 60% | -1.05% (inactive) | -2.42% (inactive) |
| N#CC(C(=O)C1CCCCC1)c1nc2ccccc2[nH]1 (centres undefined) | 91.5% | 89.5% (inactive) | 91.5% (inactive) | 82% (inactive) | -19.9% (inactive) | 76.1% | 56.1% | 0.66% (inactive) | 20.6% (inactive) |
| CCOC(=O)c1sc2nc(SCC(=O)NCc3ccco3)n(Cc3ccccc3)c(=O)c2c1C | 90.5% | 84% (inactive) | 90.5% (inactive) | 82% (inactive) | 13% (inactive) | 33% | 46% | -5.68% (inactive) | 0.98% (inactive) |
| Cc1ccc(NC(=O)COS(=O)c2ccc(C)cc2)cc1 (centres undefined) | 97% | 95.5% (inactive) | 97% (inactive) | 69% (inactive) | -2.71% (inactive) | 41.3% | 38.6% | -1.69% (inactive) | -0.63% (inactive) |
| COC(=O)c1ccccc1S(=O)(=O)N(Cc1cc2cc3c(cc2[nH]c1=O)OCO3)C1CCCCC1 | 83% | 98.5% (inactive) | 83% (inactive) | 82.6% (inactive) | -7.41% (inactive) | 67.4% | 60% | 4.74% (inactive) | -2% (inactive) |
| Cc1nc2ccccc2c(=O)n1NC(=O)c1c(O)c2c(n(CC(C)C)c1=O)CCCC2 | 88.5% | 73.5% (inactive) | 88.5% (inactive) | 92% (inactive) | -17.2% (inactive) | 66.3% | 49.1% | -1.84% (inactive) | 9.35% (inactive) |
| Cc1ccc2nc(NC(=O)C3CCN(S(=O)(=O)c4cccc5nsnc45)CC3)sc2c1 | 85.5% | 63.5% (inactive) | 85.5% (inactive) | 42.8% (inactive) | -10.7% (inactive) | 76.5% | 65.8% | -5.07% (inactive) | 10.3% (inactive) |
